The array DNA melting data of Ke et al. (doi:10.1101/2024.01.08.574731)

Columns and labels:
[1] = melting temperature; fluorescence melt of hairpins on a sequencing array, two-state fit, raised by 9.35 °C to match UV melts; conditions: sodium 0.088 M
In short: (§1)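 Hairpins were imaged by Cy3 fluorescence on a sequenced MiSeq flow cell with annealed Cy3 and quencher oligos, in 50 mM Na-HEPES pH 8.0, 25 mM NaCl, in 2.5 °C steps up to 60 °C. Bootstrapped two-state fits of normalised signals gave melting temperature and folding enthalpy. Four replicates were combined by inverse variance, and fitted temperatures were raised by 9.35 °C to match UV melts.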

[2] = folding enthalpy; higher = less favourable; fluorescence melt of hairpins on a sequencing array, two-state fit; conditions: sodium 0.088 M
In short: as §1

Sequence | Tm [1] [°C] | folding enthalpy [2] [kcal/mol]
GCTTCGGGAAACTGGAGC (((.(.(....).).))) | 39.1 | -32.7
GTGAGCGAAAGCTTCCAC ((((((....)))..))) | 28.7 | -15.2
GGAGCCGGAAACGGCCCC ((.((((....)))).)) | 58.5 | -15.5
GAATGAGGAAACCCATTC (((((.(....).))))) | 36.1 | -20.9
GACTCACGAAAGTGGGTC (((.(((....))).))) | 57.6 | -41.1
GCTATCGAAAGATAGAGC ((((((....)))..))) | 42.7 | -23.4
TCAGTGAAAACTGA (((((....))))) | 42.6 | -16.9
GATCCACTAGTGGATC ((((((....)))))) | 62.3 | -40.6
GATCCCACTCGGGATC ((((((....)))))) | 61.8 | -38.1
GACCAAGGAAACTTGGCC (.(((((....))))).) | 41.7 | -16.6
GGTTCTGGAAACAGAGTC (..((((....))))..) | 28.1 | -11.8
GCTCCCGAAAGGGTGAGC ((((((....)))..))) | 48.8 | -16.7
GCGAGCGGAAACGCTCAC (.(((((....))))).) | 50.6 | -12.3
GTTCCGGGAAACTGGGAC ((.((.(....).)).)) | 41.4 | -28.2
GCCGAGCGAAAGCGCTGC ((.(.((....)).).)) | 45.6 | -12.4
GATCGGAGAACCGATC ((((((....)))))) | 52.6 | -33.8
ACAATGAAAATTGT (((((....))))) | 34.8 | -11.1
GGGATGGGAAACCACCCC (((.(((....))).))) | 47.3 | -32
GATGTCCGAAAGGAAATC (((.(((....))).))) | 43.6 | -24
GGCAATGGAAACATTGTC (.(((((....))))).) | 48.4 | -33.5
CGTTCGGAAACGAAACG ((((((....))).))) | 45.8 | -27.8
GAGCTCACGAAAGTGCTC (((..(((....)))))) | 44.4 | -20.8
GCCCTTCCGAAAGGAGGC (((..(((....)))))) | 41.1 | -17.7

Sequence | Tm [1] [°C] | folding enthalpy [2] [kcal/mol]
GTAACCGGAAACGGTCAC ((.((((....)))).)) | 39.7 | -17.2
GCGACTGGAAACAGCCAC (.(.(((....))).).) | 27.7 | -12.2
GTAAGACGAAAGTCTAC (((.(((....)))))) | 41.7 | -14.6
GCTCGGCGAAAGCTAAGC (((..((....))..))) | 44.4 | -15.8
GGTTTACGAAAGTATACC (((.(((....))).))) | 45.5 | -39.3
GTCTTCACGAAAGTGGAC (((..(((....)))))) | 31.9 | -14.2
GACGCCGAAAGGCCGTC ((((((....))).))) | 61.4 | -18.7
GCGTATGGAAACATGCGC (((.(((....))).))) | 57 | -38.2
CGGCTGCGGAAACGCCCG (((..(((....)))))) | 44.2 | -18.5
GCAATGCGAAAGCAGTGC (((.(((....))).))) | 65.6 | -33.6
GGCCCCGAAAGGGGAGCC ((((((....)))..))) | 59.1 | -12.8
GCGACCGCTCGC ((((....)))) | 48.1 | -17.3
GGCTGAGGAAACTCGGTC (.(.(((....))).).) | 40.8 | -25
GTAGACGGAAACGTCTGC (.(((((....))))).) | 55.1 | -24.6
GACCTCCCGAAAGGGGTC (((..(((....)))))) | 40 | -15.2
GCGCTACGAAAGTAACGC (((.(((....))).))) | 56.5 | -41.1
GTATGGGGAAACTCATAC (((((.(....).))))) | 40.5 | -34.5
GACACACGAAAGTGGGTC (((.(((....))).))) | 67.6 | -37.8
GATCGGAGCCCGATC ((((((...)))))) | 53.4 | -31.2
GATCCCCGATGGGATC ((((((....)))))) | 60.9 | -34.5
GATCCAACTATGGATC ((((((....)))))) | 49.6 | -39.6
GATCCCAGCTGGGATC ((((((....)))))) | 62.3 | -46.9
GATAAAGGAAACTTTATC (((((((....))))))) | 44.4 | -31.7

Sequence | Tm [1] [°C] | folding enthalpy [2] [kcal/mol]
GCACCCGAAAGGGGATGC ((((((....)))..))) | 50.8 | -19.6
GATCGTTACTACGATC ((((((....)))))) | 55.1 | -42.8
GGCCCCGAAAGGGAGCC ((((((....))).))) | 68.4 | -31.6
GGGTACCGAAAGGTGCCC (((.(((....))).))) | 68.7 | -29.2
GATACACGAAAGTGCATC (((.(((....))).))) | 44.2 | -23.7
GGTCTCGAAAGAGATACC ((((((....)))..))) | 38.7 | -15.2
GGTACCGAAAGGTAACC ((((((....))).))) | 53.4 | -26.9
GTTGTCGGAAACGATAAC (((.(((....))).))) | 47.8 | -34.6
GCTTGCCGAAAGGCTAGC (((.(((....))).))) | 64.4 | -27.8
GTGTCCGAAAGGATGCAC ((((((....)))..))) | 42.9 | -15.8
GGTCACGAAAGTGTGACC ((((((....)))..))) | 56.3 | -33.8
GATCCGCCACGGATC ((((((...)))))) | 57.2 | -37
GCGGCCGGAAACAGCCGC (((((.(....).))))) | 64.8 | -22.9
CGCGGACAGTCCGCG ((((((...)))))) | 65.6 | -32.6
GATGACGAAAGTCCATC ((((((....))).))) | 41.5 | -17.2
GATCCTCAAGAGGATC ((((((....)))))) | 53.4 | -38
GTGCATGGAAACGTGTAC ((.((.(....).)).)) | 38.6 | -17.6
GACACAGGAAACTGCGTC (((.(((....))).))) | 45.3 | -23.4
GTTGTCGAAAGACTAAAC ((((((....)))..))) | 29.5 | -13.6
CGGCTACGGAAACGTCCG (((..(((....)))))) | 36.6 | -13.3
GATCCGCGGCGGATC ((((((...)))))) | 57.7 | -50.8
GGTGTCTCGAAAGAGACC (((..(((....)))))) | 49.4 | -12.3
GTCGCTCGAAAGAGGGAC (((.(((....))).))) | 63.2 | -44.3

Sequence | Tm [1] [°C] | folding enthalpy [2] [kcal/mol]
GCGACTGGAAACGGTCGC (((((.(....).))))) | 64.7 | -46.3
GACCGCCGAAAGGCGTC (((.(((....)))))) | 45.4 | -8.69
CGAGCGGAAACGCCTTCG ((((((....)))..))) | 32 | -10.7
GCTTGCCGAAAGGCAGC (((.(((....)))))) | 60.1 | -14.4
GTATTGCGAAAGCAGTAC (((.(((....))).))) | 51.6 | -26.8
GTGTAAGGAAACTTACGC (.(((((....))))).) | 45.3 | -25.7
GGAACTCGAAAGAGCTCC (((.(((....))).))) | 48.2 | -33.9
GATCCTAGCGAGGATC ((((((....)))))) | 52.8 | -32.9
GATCGTCCAACGATC ((((((...)))))) | 55.6 | -39.4
GCGATCCGAAAGGAACGC (((.(((....))).))) | 66.8 | -40
GTAGAGGAAACTCTAC ((((((....)))))) | 49.1 | -25.3
GACTCCGAAAGGACGTC ((((((....))).))) | 49.9 | -30.8
GTTGCACCGAAAGGTAAC (((..(((....)))))) | 30.4 | -14.4
GAGACTGGAAACAGTCCC (.(((((....))))).) | 44.9 | -11
GATCCTAAAAGGATC ((((((...)))))) | 54.3 | -36.3
GTCTACGAAAGTAATGAC ((((((....)))..))) | 30.7 | -17.6
GCCATTGAAAAATGGC ((((((....)))))) | 58.4 | -39.8
GGCTGGGGAAACCTGGCC (((..((....))..))) | 51.7 | -30.6
GTCCCTCGAAAGAGAGAC (((.(((....))).))) | 46.2 | -23.3
GGGATGCGAAAGCAACCC (((.(((....))).))) | 63.6 | -24.4
GTCGGCGGAAACACCGAC (((((.(....).))))) | 55.3 | -37.9
GACCAGCGAAAGCTCGTC (((.(((....))).))) | 42.4 | -18.6
GGTACCGGAAACAGTACC (((((.(....).))))) | 39.9 | -31.1
